OX1R antag-1 – OX1R (HCRTR1) antagonists, primary screen, fluorescence, CHO/OX1R cells, Fluo-8 calcium, orexin A | Fluo-8 calcium fluorescence | inhibition, % at 5 µM | Orexin/Hypocretin receptor type 1 (Homo sapiens), O43613 | 330,000 tested, 0.43% active | AID 434989, 2010;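 active = inhibition above its plate's threshold, mean inhibition of all tested compounds on the plate plus 3 SD, cut at about 37% in these data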
Target sequence (O43613 whole entry, looked up): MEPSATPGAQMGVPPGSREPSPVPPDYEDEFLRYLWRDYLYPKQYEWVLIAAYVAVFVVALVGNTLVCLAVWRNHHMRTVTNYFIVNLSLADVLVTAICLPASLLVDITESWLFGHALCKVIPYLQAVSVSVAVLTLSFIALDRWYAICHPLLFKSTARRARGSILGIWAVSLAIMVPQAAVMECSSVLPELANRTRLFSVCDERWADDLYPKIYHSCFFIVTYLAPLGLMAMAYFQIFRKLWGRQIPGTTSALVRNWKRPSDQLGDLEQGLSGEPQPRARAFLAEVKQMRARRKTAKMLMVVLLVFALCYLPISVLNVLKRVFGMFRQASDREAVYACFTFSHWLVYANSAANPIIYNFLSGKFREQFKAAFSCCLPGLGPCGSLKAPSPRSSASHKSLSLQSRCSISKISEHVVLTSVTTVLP
TAAR1 antagonist – human TAAR1 antagonists, primary screen, Fluo-8 calcium fluorescence, CHO RD-HGA16 cells | AID 624466, 2012 | inhibition, % at 3 µM | 360,000 tested, 1.5% active | antagonist | Trace amine-associated receptor 1 (Homo sapiens), Q96RJ0;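 active = inhibition above a per-plate cutoff, the mean inhibition of test compounds on that plate plus 3 SD, cut at about 49% in these data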
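Test system: RD-HGA16 CHO cells with stable hTAAR1 and Gα16 / Probe or stimulus: EC80 β-phenethylamine stimulus / Times: seeding 17-24 h prior, 75-min 37 °C, 30-min RT dye loading / Detection: Fluo-8 calcium-sensitive fluorescence / Read-out basis: % inhibition scaled between DMSO and EC80 PEA controls / Repeats: singlicate, one well per test compound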
TAAR1 agonist – human TAAR1 agonists, primary screen, Fluo-8 calcium fluorescence, CHO RD-HGA16 cells; activation, % at 3 µM; AID 624467, 2012; Trace amine-associated receptor 1 (Homo sapiens), Q96RJ0; vehicle wells 0%, saturating PEA agonist 100%; 360,000 tested, 0.99% active;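 active = activation above the mean activation of all test compounds in the run plus 3 SD, cut at about 38% in these data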
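Test system: RD-HGA16 (CHO) cells co-expressing Gα16 and hTAAR1; dosing: one-point dosing at 3 µM (nominal); timing: 17-24 h seeding, 75 min 37 °C dye, 30 min RT; signal: kinetic Fluo-8 calcium fluorescence; read-out basis: % activation relative to PEA EC100 response; controls: DMSO and PEA EC100; replicates: n 1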
OX1R antag-2 – antagonists of human orexin 1 receptor (OX1R) | Orexin/Hypocretin receptor type 1 (Homo sapiens), O43613 | OX1R-expressing cells, FRET antagonist read-out | inhibition, % at 6.6 µM | 330,000 tested, 1.8% active | AID 485270, 2010; in the data active = inhibition mostly above about 38%, no sharp cut-off; inactive = mostly below about 40%
CHO parental Ca – ATP-evoked calcium signal inhibitors, parental CHO, primary screen, counter-screen for OX1R antagonist project, cell-based, fluorescence, Fluo-8 calcium dye | parental CHO-K1, ATP-induced calcium, Fluo-8 fluorescence | inhibition, % at 5.6 µM | 330,000 tested, 0.63% active;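 active = inhibition above that plate's mean sample inhibition plus 3 SD, cut at about 26% in these data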
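Material: parental CHO cells / Compound: single nominal dose of 5.6 µM per compound / Signal: Fluo-8 fluorescence / Replicates: singlicate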
A number is an active result; i = inactive; nt = no result shown. In the library only some 3.9% were active in any assay of this set; here they are far more common.

SMILES	OX1R antag-1	TAAR1 antagonist	TAAR1 agonist	OX1R antag-2	CHO parental Ca
CCCC(=O)OC[C@H]1CN(C2CCCC2)S(=O)(=O)c2c(Oc3ccc(F)cc3)cccc2O1	nt	i	i	nt	nt
Cc1nc(/N=C(\N)NC(=O)c2ccccc2)nc2ccccc12	i	nt	nt	72	i
O=C(CSc1cccc[n+]1[O-])Nc1ccc([N+](=O)[O-])cc1Cl	i	i	i	65.3	i
O=C(OCc1ccc(F)cc1)c1cccnc1Cl	i	i	i	i	i
COC(=O)[C@]1(C)N[C@H](c2ccc(SC3CCCCC3)c(OC)c2)[C@@H]2C(=O)N(C)C(=O)[C@@H]21	i	i	i	i	i
Nc1ccc2cc3[nH]c4cc(N)ccc4c3nc2c1	nt	63	78	nt	nt
c1ccc2c(CCNc3ncnc4nc[nH]c34)cccc2c1	i	67	i	i	34
O=C(NCC1CCN(C(=O)C(=O)c2cccs2)CC1)c1cccnc1	nt	i	i	nt	nt
O=C(NCCO)Nc1ccc2nc(-c3ccco3)c(-c3ccco3)nc2c1	i	nt	nt	100	i
COc1ccc(C(=O)NNC(=O)c2cccs2)cc1S(=O)(=O)N1CCOCC1	i	i	i	i	i
O=C(NCCN1CCOCC1)c1ccc(NS(=O)(=O)c2cccc([N+](=O)[O-])c2)cc1	i	i	i	51.7	i
COc1ccccc1NC(=O)Nc1nnc(-c2ccco2)s1	i	nt	nt	32	i
COc1ccc(OCCCC(=O)OC(C)C(=O)Nc2cccc(C(C)=O)c2)cc1 (centres undefined)	i	i	i	64.2	i
Cc1ccc2[nH]c3c(N4CCN(Cc5ccccc5)CC4)ncnc3c2c1	i	i	i	80	i
CCCn1c(SCC(=O)N2N=C3/C(=C/c4ccc(OC)cc4)CCCC3C2c2ccc(OC)cc2)n[nH]c1=O (centres undefined)	i	50	49	i	i
COc1ccccc1CNc1nc(NCCOc2ccccc2Cl)c2sccc2n1	nt	i	i	nt	nt
COc1ccccc1NS(=O)(=O)c1cc(NC(=O)c2ccc(Cl)nc2)ccc1Cl	i	55.8	i	i	i
O=C(Nc1ccccc1-c1nc2ccccc2[nH]1)c1ccc(N2C(=O)CCC2=O)cc1	i	50	i	i	i
CCOc1ccc2[nH]c3c(N4CCN(c5ccccn5)CC4)ncnc3c2c1	i	i	i	61	i
Cc1nn(-c2ccccc2)nc1C(=O)Nc1nnc(C(F)(F)F)s1	i	i	i	41	i
COCCCn1c(N)c(-c2nc3ccccc3n2C)c2nc3ccccc3nc21	i	49	i	i	i
CCN(Cc1ccccc1)c1ccc(/C=N/N=C(N)N)cc1	i	i	i	i	i
O=[N+]([O-])c1ccc(-c2nnc(-c3ccccc3)c(NCCCO)n2)cc1	i	i	i	38	i
CCSc1nnc(-c2cc(Br)ccc2N=Cc2c(C)[nH]n(-c3ccccc3)c2=O)c(=O)[nH]1	i	i	i	75	i
CCOc1ccc(N2CC(C(=O)Nc3nnc(C4CCCCC4)s3)CC2=O)cc1 (centres undefined)	i	i	i	i	i
SMILES	OX1R antag-1	TAAR1 antagonist	TAAR1 agonist	OX1R antag-2	CHO parental Ca
CC(=O)c1ccccc1OCC(=O)Nc1cccc(S(=O)(=O)N2CCCC2)c1	i	i	i	i	i
COc1ccccc1N1CCN(C(=O)CCn2c(=O)[nH]c3ccccc3c2=O)CC1	i	i	i	i	i
CCC1Sc2ccc(S(=O)(=O)Nc3ccc(OC)c(OC)c3)cc2NC1=O (centres undefined)	46	i	i	i	45
CCc1cccc2c(C(=O)Cn3nnc(-c4ccc(OC)c(OC)c4)n3)c[nH]c12	69	i	i	45	42
COc1cc2c(c(OC)c1OC)CC(c1ccccc1)=C(c1ccccc1)CC2NC(=O)C(F)(F)F (centres undefined)	nt	i	i	nt	nt
Cc1ccc2nc(-c3ccccc3)cc(C(=O)NNC(=O)c3csc(N4CCOCC4)n3)c2c1	i	57	i	i	i
O=C(CN1CCN(c2ccccc2O)CC1)Nc1ccc([N+](=O)[O-])cc1Br	i	i	i	i	i
O=C(N/N=C/c1ccc(-c2ccccc2Cl)o1)c1ccccc1	i	i	i	i	i
CCOC(=O)N/N=C/c1ccc(N(CC)CC)cc1O	i	i	i	i	i
Cc1ccc(N(CC(=O)NC(C)c2ccccc2)S(=O)(=O)c2c(C)noc2C)cc1 (centres undefined)	i	i	i	52	i
Cc1ccc(CNC(=O)C2CCC(=O)N2C(C)C)cc1 (centres undefined)	i	i	i	i	i
Cc1nc2ccccc2c(=O)n1C1CCCCCC1	i	i	i	i	i
CCN(CC)C(=O)c1cccc(-c2csc(C(O)c3ccc(OC)cc3)n2)c1 (centres undefined)	nt	i	i	nt	nt
O=S(=O)(Nc1cccc2ncccc12)c1cccs1	i	nt	nt	i	40
CC(=O)c1ccc(Sc2nnnn2-c2ccccc2)c([N+](=O)[O-])c1	i	i	i	i	i
CC(C)c1cc(Cn2c3ccccc3c(=O)n2C(C)Cn2cc(-c3ccccc3)nn2)on1 (centres undefined)	nt	i	i	nt	nt
CC(=O)Nc1cccc(NC(=O)CSc2ncc(-c3ccccc3)[nH]2)c1	i	i	i	53	i
CN(C)c1ccc(S(=O)(=O)N2CCCCC2)cc1NC(=O)COc1ccccc1F	i	i	i	i	71
Clc1ccccc1OCCNc1nc(NCC2CC2)nc2ccsc12	nt	49	i	nt	nt
CSc1nncn1/N=C/c1ccc2c(c1)OCO2	i	i	i	i	i
O=[N+]([O-])c1ccc2nc(/C=C/c3ccc(Cl)cc3)[nH]c2c1	i	53	i	77	29
Cc1nc(C)c(C(=O)OCC(=O)Nc2ccc(C)c(C)c2)s1	nt	i	i	nt	nt
COc1cc(C(=S)N2CCOCC2)cc(OC)c1OC(=O)c1ccccc1[N+](=O)[O-]	i	i	i	34	i
CN(C)c1ccc(N=Nc2ccc3ncccc3c2)cc1	nt	i	i	nt	nt
CC(C)Cc1nc2ccccc2[nH]1	i	i	i	i	i
SMILES	OX1R antag-1	TAAR1 antagonist	TAAR1 agonist	OX1R antag-2	CHO parental Ca
CN(CCOc1ccccc1)CC(=O)Nc1cc([N+](=O)[O-])ccc1Cl	i	i	i	62	i
COc1ccc(CCNC(=O)c2ccc(=O)[nH]n2)cc1OC	i	i	i	i	40
COc1ccccc1C(CNc1ncnc2sc(C)c(C)c12)N(C)C (centres undefined)	i	i	i	i	i
O=c1oc2ccccc2cc1-c1cn2cccnc2n1	i	i	i	66.3	i
CCN(CCNC(=O)Nc1ccc(Cl)cc1)c1ccccc1	63.9	i	i	118.3	55.2
COc1ccc(OCC(O)Cn2c(=N)n(Cc3ccccc3)c3ccccc32)cc1 (centres undefined)	i	i	i	i	i

Screens (PubChem)
